Measured values from ChEMBL document CHEMBL3804820, “2-hydroxyisoquinoline-1,3(2H,4H)-diones (HIDs) as human immunodeficiency virus type 1 integrase inhibitors: Influence of the alkylcarboxamide substitution of position 4” (Eur J Med Chem, 2016).
Values after ≈ are worked out from the molar mass of the structure shown. Active and inactive are the calls of the source. The calls are words filed in the database; no cut-off is given here.

Columns and labels:
[1] = Aqueous solubility in PBS at pH 7.4; format: physicochemical
Procedure, shortened: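 Aqueous solubility measured in PBS, pH 7.4, in a standard contract assay.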

[2] = Cytotoxicity against human HepG2 cells assessed as reduction in mitochondrial membrane potential at 1 uM after 72 hrs by fluorescent image analysis relative to untreated control; format: cell-based; conditions: read-out: INH
Procedure, shortened: (§1)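 Contract in vitro cytotoxicity panel covering cell number, intracellular free calcium, nuclear size, membrane permeability and mitochondrial membrane potential. Compounds tested at 1.0, 30.0 and 100.0 µM; values are percentage change versus untreated control, and IC50 where derived.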

[3] = Cytotoxicity against human HepG2 cells assessed as reduction in mitochondrial membrane potential at 30 uM after 72 hrs by fluorescent image analysis relative to untreated control; format: cell-based; conditions: read-out: INH; procedure, shortened: as §1
MDCK-II [4] = test: Inhibition of human P-gp expressed in MDCK2-MDR1 cells assessed as reduction in calcien-AM efflux at 30 uM incubated for 20 mins by fluorimetry relative to control; format: cell-based
Procedure, shortened: (§2)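 P-gp efflux inhibition in MDR1-MDCKII cells with calcein AM substrate, tested up to 100.0 µM. Read as percentage inhibition of control.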

HepG2 [5] = test: Cytotoxicity against human HepG2 cells assessed as increase in membrane permeability at 100 uM after 72 hrs by fluorescent image analysis relative to untreated control; format: cell-based; conditions: hepg2, 72 h
[6] = target: Human immunodeficiency virus type 1 integrase (Human immunodeficiency virus 1, UniProt Q7ZJM1); test: Inhibition of HIV1 integrase 3'-processing activity using 5'-ACTGCTAGAGATTTTCCACACTGACTAAAAGGGTC-[biotin]3' as substrate incubated for 1 hr by ELISA
[7] = Cytotoxicity against human HepG2 cells assessed as reduction in cell number at 1 uM after 72 hrs by fluorescent image analysis relative to untreated control; format: cell-based; conditions: read-out: INH; procedure, shortened: as §1
CYP2D6 = CYP2D6 (Homo sapiens, UniProt P10635); test: Inhibition of human recombinant CYP2D6 using MFC as substrate at 10 uM incubated for 40 mins by fluorimetry relative to control; format: ADME; conditions: recombinant CYP2D6, probe MFC
Procedure, shortened: (§3)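 Recombinant CYP isoforms, each with its fluorogenic substrate: CYP1A2 and CYP2C19 with CEC, CYP2C9 and CYP2D6 with MFC, CYP3A4 with BFC. Read as percentage inhibition of control, standard contract assays.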

hERG (KCNH2) = hERG (KCNH2) (Homo sapiens, UniProt Q12809); test: in vitro; conditions: CHO-K1 cells expressing human ERG
HepG2 [8] = test: Cytotoxicity against human HepG2 cells assessed as increase in intracellular free calcium level at 30 uM after 72 hrs by fluorescent image analysis relative to untreated control; format: cell-based; conditions: hepg2, 72 h; procedure, shortened: as §1
CYP3A4 = CYP3A4 (Homo sapiens, UniProt P08684); test: Inhibition of human recombinant CYP3A4 using BFC as substrate at 10 uM incubated for 30 mins by fluorimetry relative to control; format: ADME; conditions: recombinant CYP3A4, probe BFC; procedure, shortened: as §3
HepG2 [9] = test: Cytotoxicity against human HepG2 cells assessed as increase in membrane permeability at 30 uM after 72 hrs by fluorescent image analysis relative to untreated control; format: cell-based; conditions: hepg2, 72 h
[10] = system: Human immunodeficiency virus 1; test: Antiviral activity against HIV1 3B infected in human MT4 cells assessed as reduction in virus-induced cytopathic effect by MTT assay; format: functional, organism-based; conditions: Human immunodeficiency virus 1, 3B
Procedure, shortened: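 MT-4 cells infected with 100-300 CCID50 of HIV-1 IIIB, in the presence of 5-fold serial dilutions of compound. Cytopathic effect read by MTT reduction to formazan, measured spectrophotometrically. EC50 is the concentration giving 50% protection against virus-induced CPE.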

[11] = Cytotoxicity against human HepG2 cells assessed as reduction in cell number at 30 uM after 72 hrs by fluorescent image analysis relative to untreated control; format: cell-based; conditions: read-out: INH; procedure, shortened: as §1
[12] = Cytotoxicity against human MT4 cells assessed as reduction in cell viability by MTT assay; format: cell-based
Procedure, shortened: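 MT-4 cell viability was measured by MTT reduction, run in parallel with the antiviral assay using 5-fold serial compound dilutions. CC50 is the concentration reducing viability by 50%.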

[13] = system: Human immunodeficiency virus 1; test: Antiviral activity against HIV1 3B infected in human MT4 cells at 50 to 100 times antiviral EC50 added 1 to 25 hrs post infection assessed as time required for loss of inhibition of viral replication measured at 30 hrs post infection by p24 ELISA method; format: functional
[14] = Plasma protein binding in human at 10 uM incubated for 4 hrs by equilibrium dialysis method; format: ADME, cell-free; conditions: read-out: PPB
Procedure, shortened: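 Human plasma protein binding, given as percent bound and percent recovery, in a standard contract assay.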

[15] = Cytotoxicity against human HepG2 cells assessed as reduction in cell number at 100 uM after 72 hrs by fluorescent image analysis relative to untreated control; format: cell-based; conditions: read-out: INH; procedure, shortened: as §1
[16] = Inhibition of recombinant HIV1 reverse transcriptase RNase H activity using calf thymus ssDNA-[3H]-RNA as template/primer incubated for 10 mins; set-up: species or system Human immunodeficiency virus 1
Procedure, shortened: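 Recombinant HIV-1 RT (4.5 pmol) preincubated with compound 10 min at 37 °C. Then reacted 10 min at 37 °C with [3H]-RNA/calf thymus DNA hybrid (20,000 cpm) in 50 mM Tris-HCl pH 8.0, 10 mM DTT, 6 mM MgCl2, 80 mM KCl. Stopped with cold TCA/pyrophosphate; released radioactivity taken by subtraction from undigested control.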

MDCK-II [17] = test: Inhibition of human P-gp expressed in MDCK2-MDR1 cells assessed as reduction in calcien-AM efflux at 1 uM incubated for 20 mins by fluorimetry relative to control; format: cell-based; procedure, shortened: as §2
CYP2C19 = CYP2C19 (Homo sapiens, UniProt P33261); test: Inhibition of human recombinant CYP2C19 using CEC as substrate at 10 uM incubated for 50 mins by fluorimetry relative to control; format: ADME; conditions: recombinant CYP2C19, probe CEC; procedure, shortened: as §3
CYP1A2 = target: T1, CYP1A2 (Homo sapiens, UniProt P05177); test: Inhibition of human recombinant CYP1A2 using CEC as substrate at 10 uM incubated for 30 mins by fluorimetry relative to control; format: ADME; conditions: recombinant CYP1A2, probe CEC; procedure, shortened: as §3
T1 sequence (P05177 whole entry): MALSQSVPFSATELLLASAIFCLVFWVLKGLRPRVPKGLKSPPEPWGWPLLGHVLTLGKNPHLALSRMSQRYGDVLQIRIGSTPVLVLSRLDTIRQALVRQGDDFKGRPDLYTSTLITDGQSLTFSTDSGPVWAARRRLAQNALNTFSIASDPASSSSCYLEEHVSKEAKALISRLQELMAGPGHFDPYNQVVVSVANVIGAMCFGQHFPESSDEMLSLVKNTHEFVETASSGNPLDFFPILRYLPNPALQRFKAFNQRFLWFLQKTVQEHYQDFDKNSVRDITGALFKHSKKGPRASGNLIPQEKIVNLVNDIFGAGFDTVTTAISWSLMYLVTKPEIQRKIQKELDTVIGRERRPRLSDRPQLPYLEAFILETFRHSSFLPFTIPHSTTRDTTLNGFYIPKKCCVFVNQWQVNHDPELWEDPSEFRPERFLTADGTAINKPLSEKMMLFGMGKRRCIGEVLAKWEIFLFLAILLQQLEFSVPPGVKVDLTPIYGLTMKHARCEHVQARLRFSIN

Chain of CYP3A4 (P08684 whole entry): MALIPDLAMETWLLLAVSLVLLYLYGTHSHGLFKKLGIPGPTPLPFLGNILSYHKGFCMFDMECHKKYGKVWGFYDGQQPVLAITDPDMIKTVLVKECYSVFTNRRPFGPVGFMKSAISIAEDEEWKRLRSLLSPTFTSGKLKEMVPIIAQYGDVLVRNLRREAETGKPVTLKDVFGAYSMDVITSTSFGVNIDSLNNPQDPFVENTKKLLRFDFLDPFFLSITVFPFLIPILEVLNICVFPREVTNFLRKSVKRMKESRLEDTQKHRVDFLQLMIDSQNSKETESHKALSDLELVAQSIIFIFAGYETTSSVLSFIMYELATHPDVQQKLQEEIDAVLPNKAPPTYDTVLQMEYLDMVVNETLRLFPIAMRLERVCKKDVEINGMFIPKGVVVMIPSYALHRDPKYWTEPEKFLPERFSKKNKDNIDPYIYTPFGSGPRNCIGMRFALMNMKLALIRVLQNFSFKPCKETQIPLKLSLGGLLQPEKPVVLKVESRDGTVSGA
Chain of CYP2C19 (P33261 whole entry): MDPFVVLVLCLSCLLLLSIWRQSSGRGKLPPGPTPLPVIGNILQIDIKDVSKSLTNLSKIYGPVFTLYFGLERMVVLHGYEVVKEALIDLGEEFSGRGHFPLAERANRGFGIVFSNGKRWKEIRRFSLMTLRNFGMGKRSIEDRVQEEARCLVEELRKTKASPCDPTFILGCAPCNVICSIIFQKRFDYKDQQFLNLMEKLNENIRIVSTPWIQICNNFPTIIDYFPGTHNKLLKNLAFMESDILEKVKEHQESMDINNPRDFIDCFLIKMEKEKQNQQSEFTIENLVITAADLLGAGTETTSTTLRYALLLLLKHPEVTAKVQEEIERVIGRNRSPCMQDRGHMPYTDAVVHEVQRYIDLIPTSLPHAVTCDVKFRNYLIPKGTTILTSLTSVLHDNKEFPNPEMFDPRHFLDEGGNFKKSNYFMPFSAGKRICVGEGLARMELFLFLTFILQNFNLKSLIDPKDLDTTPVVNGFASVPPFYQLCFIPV
Chain of hERG (KCNH2) (Q12809 whole entry): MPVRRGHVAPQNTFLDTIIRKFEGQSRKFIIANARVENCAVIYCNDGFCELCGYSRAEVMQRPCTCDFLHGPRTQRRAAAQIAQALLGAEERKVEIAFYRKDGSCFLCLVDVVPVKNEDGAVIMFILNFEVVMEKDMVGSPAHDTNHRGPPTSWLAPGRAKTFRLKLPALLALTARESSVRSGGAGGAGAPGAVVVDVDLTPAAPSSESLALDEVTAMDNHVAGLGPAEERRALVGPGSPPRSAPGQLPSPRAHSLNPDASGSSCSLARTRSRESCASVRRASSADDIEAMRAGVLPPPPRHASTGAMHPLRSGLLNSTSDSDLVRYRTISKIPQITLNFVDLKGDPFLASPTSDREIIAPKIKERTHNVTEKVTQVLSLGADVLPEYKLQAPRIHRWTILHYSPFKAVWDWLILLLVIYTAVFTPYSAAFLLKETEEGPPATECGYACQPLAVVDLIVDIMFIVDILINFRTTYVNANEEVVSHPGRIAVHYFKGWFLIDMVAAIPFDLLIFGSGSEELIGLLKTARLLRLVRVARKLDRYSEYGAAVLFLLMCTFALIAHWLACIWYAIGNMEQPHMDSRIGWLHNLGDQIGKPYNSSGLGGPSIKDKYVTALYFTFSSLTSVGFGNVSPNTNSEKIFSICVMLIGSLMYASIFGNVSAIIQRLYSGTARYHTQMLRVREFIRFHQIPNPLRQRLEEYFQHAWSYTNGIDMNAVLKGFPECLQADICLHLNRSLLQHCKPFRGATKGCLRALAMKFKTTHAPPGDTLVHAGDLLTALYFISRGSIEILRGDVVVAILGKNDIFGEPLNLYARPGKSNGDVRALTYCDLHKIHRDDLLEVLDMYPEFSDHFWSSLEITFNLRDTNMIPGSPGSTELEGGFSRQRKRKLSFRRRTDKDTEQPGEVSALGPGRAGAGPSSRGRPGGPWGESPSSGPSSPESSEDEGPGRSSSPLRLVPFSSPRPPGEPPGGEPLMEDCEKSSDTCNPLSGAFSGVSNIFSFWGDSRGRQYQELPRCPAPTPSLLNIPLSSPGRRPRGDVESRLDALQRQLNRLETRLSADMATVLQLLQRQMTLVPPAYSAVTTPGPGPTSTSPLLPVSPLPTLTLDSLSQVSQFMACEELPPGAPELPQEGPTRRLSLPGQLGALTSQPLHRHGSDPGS
Chain of Human immunodeficiency virus type 1 integrase (Q7ZJM1 whole entry): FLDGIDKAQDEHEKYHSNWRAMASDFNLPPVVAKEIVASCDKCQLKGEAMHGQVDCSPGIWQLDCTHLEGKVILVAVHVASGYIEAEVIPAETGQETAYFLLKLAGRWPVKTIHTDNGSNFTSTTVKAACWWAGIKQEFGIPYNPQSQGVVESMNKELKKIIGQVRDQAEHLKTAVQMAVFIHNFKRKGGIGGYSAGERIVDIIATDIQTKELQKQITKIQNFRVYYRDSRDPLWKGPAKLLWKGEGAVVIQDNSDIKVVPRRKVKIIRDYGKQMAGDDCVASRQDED
Chain of CYP2D6 (P10635 whole entry, canonical isoform): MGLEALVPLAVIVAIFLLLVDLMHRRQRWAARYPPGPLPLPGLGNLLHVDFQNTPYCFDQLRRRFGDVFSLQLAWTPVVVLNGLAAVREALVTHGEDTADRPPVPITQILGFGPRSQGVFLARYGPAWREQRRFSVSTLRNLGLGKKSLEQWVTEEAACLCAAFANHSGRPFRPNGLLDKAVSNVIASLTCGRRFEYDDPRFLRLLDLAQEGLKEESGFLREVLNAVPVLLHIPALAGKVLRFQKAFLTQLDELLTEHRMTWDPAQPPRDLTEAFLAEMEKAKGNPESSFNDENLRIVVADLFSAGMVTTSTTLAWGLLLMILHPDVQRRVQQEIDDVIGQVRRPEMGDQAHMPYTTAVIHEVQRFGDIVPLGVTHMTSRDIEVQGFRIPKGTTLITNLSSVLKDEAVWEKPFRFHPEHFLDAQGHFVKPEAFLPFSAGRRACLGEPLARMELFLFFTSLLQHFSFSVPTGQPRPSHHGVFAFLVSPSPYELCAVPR

CCCCCCNC(=O)C1C(=O)N(O)C(=O)c2ccccc21 (configuration not stated)
solubility [1]: 160 µM (≈ 48.8 µg/mL)
cytotoxicity at 72 h, 1 µM [2]: 5.7%
cytotoxicity at 72 h, 30 µM [3]: 5.1%
inhibition (MDCK-II [4]): 2%
Activity (HepG2 [5]): 23.6%
IC50 [6]: 510 nM
cytotoxicity at 72 h, 1 µM [7]: -10%
inhibition at 40 min, 10 µM (CYP2D6): 24.6%
inhibition at 5 min, 1 µM (hERG (KCNH2)): 12.2%
Activity (HepG2 [8]): 5.8%
inhibition at 0.5 h, 10 µM (CYP3A4): 42%
Activity (HepG2 [9]): 7%
EC50 [10]: 2700 nM
cytotoxicity at 72 h, 30 µM [11]: 4.9%
CC50 [12]: 57.7 µM
Activity [13]: Active
fraction unbound at 4 h, 10 µM [14]: 0.001
cytotoxicity at 72 h, 100 µM [15]: 25.3%
IC50 [16]: 5.35 µM
inhibition (MDCK-II [17]): -5.5%
inhibition at 50 min, 10 µM (CYP2C19): 9.3%
inhibition at 0.5 h, 10 µM (CYP1A2): 12.7%
